Results collected from several papers.
Compare with care: the assays were run in different laboratories.
Read-out: cell growth or viability

| SMILES | cell line | technique | tested at | time | quantity | result |
| --- | --- | --- | --- | --- | --- | --- |
| Cc1n[nH]c2ccc3nc(-c4ccc(C(=O)NCCN(C)C)cc4)c4c(c3c12)CCCC4 | Kasumi 1 |  |  | 72 h | GI50 | 148 nM |
| Cc1nc(NC(=O)N2CCC[C@H]2C(N)=O)sc1-c1ccnc(C(C)(C)C(F)(F)F)c1 | HGC-27 | ATP luminescence |  | 5 days | EC50 | 20100 nM |
| C=C1CC[C@@H]2[C@](C)(CO)[C@H](O)CC[C@@]2(C)[C@@H]1C/C=C1/C(=O)OC[C@H]1O | SW480 | MTT |  | 72 h | IC50 | 4170 nM |
| Cc1n[nH]c2ccc3nc(-c4ccc(C(=O)NCCN(C)C)cc4F)c4c(c3c12)CCCCC4 | Kasumi 1 |  |  | 72 h | GI50 | 397 nM |
| CCN(CC)c1ccc(C=NNC(=O)CSc2nc3ccccc3c(=O)n2Cc2ccc(S(N)(=O)=O)cc2)c(O)c1 | NCI/ADR-RES | SRB |  |  | GI50 | > 100000 nM |
| COc1cccc2c1C(=O)c1c(O)c3c(c(O)c1C2=O)C[C@@](O)(C(=O)CO)C[C@@H]3O[C@H]1C[C@H](N)[C@H](O)[C@H](C)O1 | SW480 | MTT |  | 72 h | IC50 | 90 nM |
| NNc1nc2c(Cl)cc(Cl)cc2c(=O)n1-c1ccc(F)cc1 | SW480 | MTT |  | 48 h | IC50 | 52000 nM |
| C[C@H](Nc1ccc2c(c1)OCCn1cc(N3C(=O)OC[C@H]3C(F)F)nc1-2)C(N)=O | HGC-27 | ATP luminescence |  | 5 days | EC50 | 120 nM |
| Cc1nc(Nc2ncc(C(=O)Nc3c(C)cccc3Cl)s2)cc(N2CC[C@H](O)C2)n1 | Toledo | ATP luminescence | 10 µM | 72 h | inhibition | 50% |
